Assay results: paper PMC6287576 (International Journal for Parasitology: Drugs and Drug …, 2018)
In brackets after ≈: the same amount, converted by molar mass. Counter-ions that a name gives are not always drawn.

What was measured:
[1] = system: recombinant A. suum N-AChR; settings: ref Zheng et al., 2017; cited from earlier work
[2] = molecular target: T1, P. equorum N-AChR (ACR-16) (Parascaris equorum, UniProt A0A3S9VMQ8); assay: Two-electrode voltage-clamp, Peq-N-AChR in Xenopus oocytes; format: cell-based; settings: for Hill slope: Peq N-AChR; for current elicited by perfusion: Peq-N-AChR, 100 μM
T1 sequence (A0A3S9VMQ8 25-504): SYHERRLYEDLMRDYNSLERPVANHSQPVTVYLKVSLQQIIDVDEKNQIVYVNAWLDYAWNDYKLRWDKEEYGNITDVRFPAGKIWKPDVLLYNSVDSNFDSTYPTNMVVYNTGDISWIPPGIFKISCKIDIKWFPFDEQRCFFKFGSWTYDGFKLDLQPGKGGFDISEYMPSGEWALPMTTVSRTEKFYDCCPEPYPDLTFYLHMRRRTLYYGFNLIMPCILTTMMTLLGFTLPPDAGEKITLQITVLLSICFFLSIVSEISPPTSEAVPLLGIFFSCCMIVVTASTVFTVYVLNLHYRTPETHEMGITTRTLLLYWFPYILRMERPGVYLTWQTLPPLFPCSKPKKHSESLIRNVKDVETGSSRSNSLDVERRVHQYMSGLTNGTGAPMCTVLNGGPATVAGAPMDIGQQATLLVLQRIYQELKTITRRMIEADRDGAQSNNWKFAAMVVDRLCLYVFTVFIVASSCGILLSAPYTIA

[3] = molecular target: T2, C. elegans N-AChR (ACR-16) (Caenorhabditis elegans, UniProt P48180); assay: Two-electrode voltage-clamp, Cel-N-AChR in Xenopus oocytes; format: cell-based; settings: for Hill slope: Cel N-AChR
T2 sequence (P48180 20-498): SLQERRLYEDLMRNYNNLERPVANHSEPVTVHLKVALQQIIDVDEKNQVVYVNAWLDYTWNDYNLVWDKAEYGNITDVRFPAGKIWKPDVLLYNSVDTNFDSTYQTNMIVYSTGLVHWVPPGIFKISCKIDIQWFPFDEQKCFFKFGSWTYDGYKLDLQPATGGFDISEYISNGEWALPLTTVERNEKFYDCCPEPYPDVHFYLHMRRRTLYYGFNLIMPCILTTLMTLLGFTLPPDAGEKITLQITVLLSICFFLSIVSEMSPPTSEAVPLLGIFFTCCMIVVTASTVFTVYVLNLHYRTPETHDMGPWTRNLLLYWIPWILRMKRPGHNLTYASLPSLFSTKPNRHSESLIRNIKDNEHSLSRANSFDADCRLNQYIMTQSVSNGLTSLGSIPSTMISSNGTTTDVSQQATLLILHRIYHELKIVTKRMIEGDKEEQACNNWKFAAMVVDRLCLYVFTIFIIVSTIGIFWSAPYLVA

[4] = system: C. elegans acr-16 (ok789) mutant lacking N-AChR; assay: C. elegans paralysis assay, acr-16 mutant; design: species or system Caenorhabditis elegans; settings: agar plate containing 31 mM drug, 15-60 min
[5] = system: H. contortus L3 larvae, anthelmintic-susceptible Weybridge isolate; assay: Automated larval migration assay; settings: Haemonchus contortus, read-out: IC50 (L3 migration, ALMA)
[6] = system: C. elegans lev-8 (ok1519) mutant lacking L-AChR; assay: C. elegans paralysis assay, lev-8 mutant; design: species or system Caenorhabditis elegans; settings: agar plate containing 31 mM drug, 15-60 min
[7] = system: C. elegans Bristol N2 (wild type); assay: C. elegans paralysis assay, N2; design: species or system Caenorhabditis elegans; settings: agar plate containing 31 mM drug, 15-60 min
[8] = system: H. contortus L3 larvae, Lev/Pyr/Ivm multi-resistant Kokstad isolate; assay: Automated larval migration assay; design: species or system Haemonchus contortus; settings: for IC50: Haemonchus contortus, read-out: IC50 (L3 migration, ALMA); for resistance factor between Kok and Wey: based on respective ALMA IC50 values
H. contortus L-AChR-2 = assay: Two-electrode voltage-clamp, Hco-L-AChR-2 in Xenopus oocytes; format: cell-based, Haemonchus contortus; settings: 100 μM
H. contortus L-AChR-1 = assay: Two-electrode voltage-clamp, Hco-L-AChR-1 in Xenopus oocytes; format: cell-based, Haemonchus contortus; settings: 100 μM
C. elegans L-AChR [9] = assay: Two-electrode voltage-clamp, Cel-L-AChR in Xenopus oocytes; format: cell-based, Caenorhabditis elegans; settings: 100 μM
C. elegans L-AChR [10] = settings: recombinant C. elegans L-AChR in Xenopus oocytes; ref Boulin et al., 2008; cited from earlier work
[11] = system: H. contortus Weybridge isolate (eggs); assay: Egg hatch assay, Weybridge isolate; design: species or system Haemonchus contortus; settings: triplicate
Summary of the method: (§1)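 Benzimidazole test compound applied to eggs of each sheep-passaged isolate to establish benzimidazole susceptibility or resistance status. Method followed a published egg hatch protocol. ED50 reported in μg/ml, from triplicate tests.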

[12] = system: H. contortus Kokstad isolate (eggs); assay: Egg hatch assay, Kokstad isolate; design: species or system Haemonchus contortus; settings: triplicate
Summary of the method: as §1

Row | Compound | Hill slope [2] | current elicited by perfusion [2] | EC50 [3] [µM] | Hill slope [3] | current elicited by perfusion ([3]; Cel-N-AChR, 100 μM) | effect on motility (paralysis) [4] | IC50 [5] [µM] | effect on motility (paralysis) [6] | effect on motility (paralysis) [7] | IC50 [8] [µM] | response of oocytes (H. contortus L-AChR-2) | response of oocytes (H. contortus L-AChR-1) | response of oocytes (C. elegans L-AChR [9]) | resistance factor between Kok and Wey [8] | further results
1 | C#Cc1cncc([C@@H]2CCCCN2)c1 [(S)-5-ethynyl-anabasine] | – | – | – | – | – | – | – | – | – | – | – | – | – | – | agonist potency [1]: higher agonist potency than other nicotine alkaloids
2 | CC(=O)OCC[N+](C)(C)C [Acetylcholine, Acetylcholine chloride] | 2.0 ± 0.2 | robust currents in the μA range | 22 ± 1.2 | 2.1 ± 0.4 | robust currents in the μA range | – | – | – | – | – | – | – | – | – | –
3 | c1cncc([C@@H]2CCCCN2)c1 [Anabasine, anabasine] | 1.8 ± 0.2 | very similar currents as for Nic | 27.5 ± 0.9 | 2.4 ± 0.4 | very similar currents as for Nic | significantly less sensitive | 179 ± 7.9 | affected | affected | 141 ± 6.9 | very small currents on few oocytes | failed to induce significant response | failed to induce significant response | – | EC50 [2]: 1.7 ± 0.1 µM
4 | c1ccc([C@H]2CN3CCSC3=N2)cc1 [Levamisole, (−)-tetramisole hydrochloride] | – | – | – | – | – | – | 1.14 ± 0.03 | – | – | 14 ± 0.35 | – | – | – | 12.3 | sensitivity of recombinant receptor (C. elegans L-AChR [10]): sensitive
5 | CN1CCC[C@H]1c1cccnc1 [Nicotine, (−)-nicotine hydrogen tartrate] | 1.7 ± 0.2 | – | 15.1 ± 1.3 | 2.2 ± 0.2 | – | significantly less sensitive | 611 ± 55.1 | affected | affected | 1170 ± 67.7 | responded robustly | failed to induce significant response | failed to induce significant response | – | EC50 [2]: 2.9 ± 0.5 µM; Emax at 100 µM ([2]; read-out: % of ACh response): 96.6 ± 9.2%; sensitivity of recombinant receptor (C. elegans L-AChR [10]): insensitive; % of ACh response ([3]; Cel-N-AChR, 100 μM): 79.5 ± 7.5%
6 | CN1CCCN=C1/C=C/c1cccs1 [Pyrantel, pyrantel citrate] | – | – | – | – | – | – | 0.77 ± 0.01 | – | – | 18.5 ± 1.32 | – | – | – | 23.9 | –
7 | c1ccc2[nH]c(-c3cscn3)nc2c1 [TBZ, thiabendazole] | – | – | – | – | – | – | – | – | – | – | – | – | – | – | ED50 (egg hatch assay) [11]: 0.024 ± 0.001 µg/mL (≈ 0.119 µM); ED50 (egg hatch assay) [12]: 0.437 ± 0.205 µg/mL (≈ 2.17 µM)
8 | (±)-nornicotine | 1.9 ± 0.3 | very similar currents as for Nic | – | 2.7 ± 0.4 | very similar currents as for Nic | significantly less sensitive | – | affected | affected | – | very small currents on few oocytes | failed to induce significant response | failed to induce significant response | – | –
9 | ivermectin | – | – | – | – | – | – | – | – | – | – | – | – | – | 15.1 | –
